Screening data: PubChem BioAssay, several laboratories
APJ antagonist: antagonists of human APJ apelin receptor; 0.32% of 330,000 active; CHO-K1 APJ beta-arrestin complementation, luminescence; P35414; AID 2521; inhibition, % at 20 µM;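 active = inhibition above about 40% at 20 µM, limit read from the data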;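 also: cells challenged with 10 nM apelin-13 agonist together with compound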
Beta2AR agonist: human beta-2 adrenergic receptor agonism by FAP; P07550; Am2.2-beta2AR cells, FAP receptor internalization, flow cytometry; response, % (test concentration not listed); 0.43% of 340,000 active;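 active = response above a set limit, near 3 SD of response in nonfluorescent compounds, cut at about 42% in these data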
CCR6 antagonist: antagonists of human CCR6 receptor. inhibition, % at 20 µM. P51684. 0.49% of 340,000 active. CHO-K1 CCR6 PathHunter beta-arrestin, luminescence, CCL20-stimulated;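 active = compounds whose inhibition of the agonist-driven luminescence signal at 20 µM reaches about 50%, limit read from the data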;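 also: cells stimulated with CCL20 at 14 nM final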
EBI2 block: EBI2 (human) antagonism; AID 651636; inhibition, % at 5 µM; EBI2 beta-arrestin recruitment, luminescence, 7a,25-OHC stimulated; P32249; 0.81% of 360,000 active; in the data active = inhibition above about 38%;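 also: enzyme fragment complementation signal reports receptor beta-arrestin coupling in cells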
Target sequence (P32249 whole entry, looked up, the tested form may be a part): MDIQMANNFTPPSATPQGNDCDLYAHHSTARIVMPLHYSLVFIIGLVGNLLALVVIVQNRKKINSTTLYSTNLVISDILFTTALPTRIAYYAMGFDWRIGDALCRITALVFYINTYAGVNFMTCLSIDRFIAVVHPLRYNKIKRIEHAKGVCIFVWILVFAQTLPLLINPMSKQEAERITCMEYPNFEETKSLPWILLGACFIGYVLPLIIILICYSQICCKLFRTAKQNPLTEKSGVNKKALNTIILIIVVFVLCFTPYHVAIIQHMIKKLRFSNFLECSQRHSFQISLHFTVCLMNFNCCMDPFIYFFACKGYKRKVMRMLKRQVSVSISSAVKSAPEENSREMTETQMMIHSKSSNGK
CXCR6 inh: CXCR6 (human) receptor inhibition | O00574 | CHO-K1 PathHunter CXCR6 beta-arrestin, luminescence | inhibition, % at 20 µM | 0.36% of 360,000 active; in the data active = inhibition above about 34%, passing the limit was not always enough;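 also: antagonist mode with CXCL16 agonist at 10 nM final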
Target sequence (O00574 whole entry, looked up): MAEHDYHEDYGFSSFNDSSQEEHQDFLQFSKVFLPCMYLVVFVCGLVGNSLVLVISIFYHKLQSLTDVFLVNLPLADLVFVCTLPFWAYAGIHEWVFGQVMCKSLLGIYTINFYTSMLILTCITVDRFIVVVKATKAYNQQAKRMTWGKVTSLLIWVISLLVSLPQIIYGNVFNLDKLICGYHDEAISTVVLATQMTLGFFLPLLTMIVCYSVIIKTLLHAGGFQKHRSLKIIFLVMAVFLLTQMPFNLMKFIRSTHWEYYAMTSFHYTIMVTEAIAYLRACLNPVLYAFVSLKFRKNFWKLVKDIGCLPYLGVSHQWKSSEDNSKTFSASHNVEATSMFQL
APJ ag: APJ receptor agonism | CHO-K1 APJ PathHunter beta-arrestin, luminescence; 0% DMSO wells, 100% apelin | activation, % at 20 µM | 0.11% of 330,000 active;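 active = activation more than six SD over the plate average, tested at 20 µM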
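Test system: CHO-K1 APJ beta-arrestin complementation cell line | Compound: Single test compound dose, 20 µM final, 1% DMSO | Incubation: Compound 90 min 25 °C, reagent 1 h | Measured by: beta-gal luminescence | Read-out basis: APJ–arrestin association signal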
B2AR ag CP1: agonists of human beta-2 adrenergic receptor; shares compounds with Beta2AR agonist; Am2.2-beta2AR cells, FAP surface receptor, flow cytometry; stronger effect = lower value; percent response (surface receptor), % at 10 µM; 25% of 1,100 active;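 active = surface receptor percent response at or below 58%, roughly 3 SD from nonfluorescent compounds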
B2AR FAP counter: counter-screen for beta-2AR agonists: fluorescence in Am2.2 cells. AID 588765. calls only at 10 µM. FAP fluorogen flow cytometry, fluorescence counterscreen; stronger effect = lower value. shares compounds with Beta2AR agonist. 1,100 tested, under 10 active;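 active = percent response below a set limit in fluorescence channel 1 and below 50% in channel 8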
Each line names hits and unclear results; the compound was inactive in the other large screens (follow-up assays come after a bar, where shown). Most compounds without a hit are left out; they make up all but 1.8% or so of the library.

O=C(OCc1cn([C@H]2CN(C(=O)C3CCCCC3)[C@@H](c3ccc(Cl)cc3)C[C@@H]2O)nn1)c1ccccc1	none (no result: APJ antagonist, Beta2AR agonist, CCR6 antagonist, APJ ag)
CCNC(=O)c1ccc(C2SCC(=O)N2CCc2ccccc2)cc1 (configuration not stated)	none
COc1ccccc1C(=O)Nc1ccnn1C1CCN(Cc2ccn[nH]2)CC1	none
Cc1noc(C)c1S(=O)(=O)Nc1ccc2c(c1)C(=O)N([C@H](C)CO)C[C@H](C)[C@@H](CN(C)C(=O)NC1CCCCC1)O2	none
COc1ccc(OC)c(CCNC(=O)C2CCN(c3nnc(-n4cccc4)s3)CC2)c1	Beta2AR agonist 51.2 | B2AR ag CP1 inactive | B2AR FAP counter inactive
Cc1ccc(SCC(=O)Nc2ccc(-c3nnc(-c4ccco4)o3)cc2)cc1	Beta2AR agonist 81.6 | B2AR ag CP1 34.3 | B2AR FAP counter inactive
O=C(Nc1cccc(-c2nc3cccnc3s2)c1)C1c2ccccc2Oc2ccccc21	Beta2AR agonist 73.9 | B2AR ag CP1 44.4 | B2AR FAP counter inactive
COc1ccccc1C(=O)NNC(=O)c1cccc(C)c1	none
CC1CCc2sc(C(=O)NN=C3CCCC3)cc2C1 (configuration not stated)	none (no result: APJ antagonist, Beta2AR agonist, CCR6 antagonist, APJ ag)
COc1cc(C2(c3ccc(O)c(OC)c3)C(=O)Nc3c(C)cc(Br)cc32)ccc1O	none
CCn1c2ccccc2c2cc(Nc3cc(C)nc4ncnn34)ccc21	Beta2AR agonist 42.0 | B2AR ag CP1 inactive | B2AR FAP counter inactive
COc1ccc(NC(=S)NCc2cccnc2)cc1	none
Cc1cc(NC(=O)COC(=O)COc2ccc3c4c(c(=O)oc3c2)CCC4)no1	none
Cc1nc([N+](=O)[O-])c(Br)n1CC(=O)c1ccc2ccccc2c1	Beta2AR agonist 42.7, EBI2 block 55.4 | B2AR ag CP1 inactive | B2AR FAP counter inactive
CNCC(O)c1ccc(OC(=O)C(C)(C)C)c(OC(=O)C(C)(C)C)c1 (configuration not stated)	none | B2AR ag CP1 45.5 | B2AR FAP counter inactive
Cc1ncc(CN2CCCC(C(=O)Nc3ccc(-c4cccc(F)c4)cc3)C2)s1 (configuration not stated)	Beta2AR agonist 50.7 | B2AR ag CP1 24.6 | B2AR FAP counter inactive
COc1ccc(-c2cc(C)no2)cc1S(=O)(=O)N1CCOc2ccc(Cl)cc21	Beta2AR agonist 46.4 | B2AR ag CP1 inactive | B2AR FAP counter inactive
COC(=O)c1ccc(N2CCN(C)CC2)c(NC(=O)c2sc3ccccc3c2Cl)c1	Beta2AR agonist 70.9 (no result: APJ antagonist, APJ ag) | B2AR ag CP1 inactive | B2AR FAP counter inactive
CN(CCCN1CCOCC1)Cc1cn(C)nc1-c1ccccc1F	none | B2AR ag CP1 inactive | B2AR FAP counter inactive
COc1ccc(NC(=O)c2cc(-c3ccncc3)nc3ccc(Br)cc23)cc1OC	Beta2AR agonist 97.0 | B2AR ag CP1 inactive | B2AR FAP counter inactive
Cc1ncc(CN2CCCC(C(=O)Nc3ccc(-c4cccc(F)c4)cc3)C2)cn1 (configuration not stated)	Beta2AR agonist 90.7 | B2AR ag CP1 20.9 | B2AR FAP counter inactive
Cc1ccc(N(CC(=O)N2CCn3c2nc2ccccc23)S(=O)(=O)c2c(C)n[nH]c2C)cc1	none
CC(O)CC(=O)OC[C@]12CC[C@H]3[C@@](C)(CC[C@H]4C(C)(C)CCC[C@]34C)[C@@H]1CC(C1=CC(=O)OC1O)O2 (some centres not stated)	none (no result: APJ antagonist, Beta2AR agonist, CCR6 antagonist, APJ ag)
Cc1cc(N2CCN(C(=O)c3ccco3)CC2)n2nc(-c3cccc(Cl)c3)cc2n1	Beta2AR agonist 42.3 | B2AR ag CP1 inactive | B2AR FAP counter inactive
CC(OC(=O)Cn1cnc2c1c(=O)n(C)c(=O)n2C)C(=O)NC1(C#N)CCCCC1 (configuration not stated)	none
CCN(CC(=O)Nc1c(F)cccc1F)C(=O)c1ccc(OCC(=O)N2CCOCC2)c(OC)c1	none (no result: APJ antagonist, APJ ag)
COc1cc(CCC(=O)OCC(=O)NCC2CCCCC2)cc(OC)c1OC	none
Cc1ccc(NC(=S)N2CCC(c3ccc(C)cc3)C2)cc1 (configuration not stated)	none
CN1CCN(Cc2cc(COCc3ccccc3)c3cccnc3c2O)CC1	none | B2AR ag CP1 inactive | B2AR FAP counter inactive
COC(=O)[C@]12CCCCC=C1N(Cc1ccccc1)C(=O)[C@H](CC(=O)N1CCCCC1)C2	none (no result: APJ antagonist, Beta2AR agonist, CCR6 antagonist, APJ ag)
O=C1CCC(=O)N1c1nc2nc(-c3ccccc3)cc(=O)n2[nH]1	Beta2AR agonist 42.8 | B2AR ag CP1 inactive | B2AR FAP counter inactive
COc1ccc(N2C(=O)CS/C2=N\C(=S)Nc2ccccc2)cc1	none | B2AR ag CP1 inactive | B2AR FAP counter inactive
CCCCNC(=O)C1(C)CCC(=O)N1CCc1c[nH]c2ccccc12 (configuration not stated)	none (no result: APJ antagonist, Beta2AR agonist, CCR6 antagonist, APJ ag)
CC(C)Cc1nnc(NC(=O)C2CC(=O)N(c3ccc4c(c3)OCCO4)C2)s1 (configuration not stated)	none
N#CC1C(=O)NC(=O)CC12CCCCC2 (configuration not stated)	none (no result: APJ antagonist, APJ ag)
CCOC(=O)Cn1nc(C)n(-c2ccc(C(C)(C)C)cc2)c1=O	Beta2AR agonist 51.0 | B2AR ag CP1 inactive | B2AR FAP counter inactive
COc1ccccc1C(=O)Nc1ccc2c(c1)nc(CN1CCN(C(C)=O)CC1)n2C	Beta2AR agonist 52.9 | B2AR ag CP1 inactive | B2AR FAP counter inactive
COC(CN(C)C(=O)c1cn(C)c2ccc(S(=O)(=O)N(C)C3CCCCC3)cc2c1=O)OC	none
Cn1c(=O)[nH]c(=O)c2c1nc(SCC(=O)O)n2Cc1ccccc1	none
C=CCn1c(C)cc(C(=O)COc2ccc(N(C)S(=O)(=O)c3ccc(NC(C)=O)cc3)cc2)c1C	Beta2AR agonist 44.2 | B2AR ag CP1 inactive | B2AR FAP counter inactive
Cc1ccc(NC(=O)CCSc2nnc(-c3ccco3)o2)cc1	none
CC(C)C[C@@H]1Cc2[nH]c(=S)[nH]c(=O)c2[C@H](C)O1	none (no result: APJ antagonist, Beta2AR agonist, CCR6 antagonist, APJ ag)
Clc1ccc(Cl)c(OCCCCNCc2ccccc2)c1	Beta2AR agonist 46.1 | B2AR ag CP1 inactive | B2AR FAP counter inactive
COCCN1C(=O)N(c2ccc(OC)cc2)C(=O)C1CC(=O)Nc1cccc(F)c1 (configuration not stated)	none
COc1cc2nc(N3CCNCC3)nc(N)c2cc1OC	Beta2AR agonist 61.2 | B2AR ag CP1 51.0 | B2AR FAP counter inactive
Cc1ccc(C(NC(=O)C2CCN(Cc3ccc(Oc4ccccc4)cc3)CC2)c2ccccn2)cc1 (configuration not stated)	none (no result: APJ antagonist, Beta2AR agonist, CCR6 antagonist, APJ ag)
O=C(COc1ccc(F)cc1)N(Cc1cccc(Br)c1)C1CCS(=O)(=O)C1 (configuration not stated)	Beta2AR agonist 52.8 | B2AR ag CP1 inactive | B2AR FAP counter inactive
O=C(OCn1ncc(Cl)c(Cl)c1=O)c1ccc(F)cc1	none (no result: Beta2AR agonist, CCR6 antagonist, EBI2 block, CXCR6 inh)
